Assay [1] can be described thus: Her2 expression decrease, cell viability multiplex – SKBR3 breast tumor cells, AlphaScreen, ATP viability, primary screen (AID 461;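 active = Her2 level under about 52% in both replicate screens, with viability over 70% of control, limit read from the data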;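 for Her2 level: lower value means less Her2 protein in the cells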;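 for viability: percent of carrier control wells set as 100% viability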). Conditions: SKBR3 Her2 protein level, 18-24 h, measured here: SKBR3 viability, ATP luminescence, at 10 µM. A general note: Alpha assays give light when donor and acceptor beads are brought close together.
In assay [2] the target is Receptor tyrosine-protein kinase erbB-2 (Homo sapiens) (UniProt P04626). The assay is described as above. Conditions: 18-24 h, at 10 µM, stronger effect = lower value.
Chain of Receptor tyrosine-protein kinase erbB-2 (Homo sapiens) (P04626 whole entry, looked up): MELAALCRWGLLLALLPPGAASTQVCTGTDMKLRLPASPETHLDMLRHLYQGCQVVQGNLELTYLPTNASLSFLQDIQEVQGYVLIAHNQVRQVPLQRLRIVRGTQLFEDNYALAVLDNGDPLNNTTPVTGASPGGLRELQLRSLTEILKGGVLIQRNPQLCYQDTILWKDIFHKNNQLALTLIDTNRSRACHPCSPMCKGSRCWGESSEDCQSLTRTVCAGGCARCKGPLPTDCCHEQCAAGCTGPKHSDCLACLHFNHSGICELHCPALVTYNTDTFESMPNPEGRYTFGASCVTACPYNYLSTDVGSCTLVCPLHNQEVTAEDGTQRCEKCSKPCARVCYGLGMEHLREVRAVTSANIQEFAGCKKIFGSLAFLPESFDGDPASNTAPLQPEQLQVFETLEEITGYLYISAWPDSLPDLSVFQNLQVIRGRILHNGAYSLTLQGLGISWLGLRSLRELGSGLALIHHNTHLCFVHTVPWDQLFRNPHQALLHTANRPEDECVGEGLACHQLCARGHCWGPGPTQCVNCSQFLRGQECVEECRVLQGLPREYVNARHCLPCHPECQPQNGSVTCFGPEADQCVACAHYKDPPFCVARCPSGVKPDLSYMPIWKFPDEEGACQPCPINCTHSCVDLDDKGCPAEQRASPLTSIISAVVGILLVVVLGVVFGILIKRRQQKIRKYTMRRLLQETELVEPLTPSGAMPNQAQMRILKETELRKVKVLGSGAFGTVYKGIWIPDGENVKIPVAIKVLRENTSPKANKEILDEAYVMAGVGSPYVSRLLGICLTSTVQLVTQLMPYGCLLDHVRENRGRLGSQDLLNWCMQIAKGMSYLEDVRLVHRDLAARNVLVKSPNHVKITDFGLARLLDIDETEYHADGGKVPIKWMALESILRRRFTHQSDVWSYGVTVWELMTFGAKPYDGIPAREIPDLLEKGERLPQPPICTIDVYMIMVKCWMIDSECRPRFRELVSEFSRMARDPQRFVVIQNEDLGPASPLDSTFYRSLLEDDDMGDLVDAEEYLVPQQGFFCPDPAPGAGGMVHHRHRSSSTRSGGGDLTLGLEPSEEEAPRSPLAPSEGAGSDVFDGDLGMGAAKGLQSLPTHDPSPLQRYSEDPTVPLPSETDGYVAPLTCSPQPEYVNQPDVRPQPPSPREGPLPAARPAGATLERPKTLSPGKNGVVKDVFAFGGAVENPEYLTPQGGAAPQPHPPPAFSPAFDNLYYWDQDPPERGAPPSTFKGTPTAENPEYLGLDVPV
Assay [3] is described as follows: reduced viability of SK-BR-3 breast cancer cells – cell-based, 24 h, human, pilot screen (AID 572).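 Note: compound exposure lasted between 18 and 24 h rather than exactly 24 h; 100% = carrier-treated control wells.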 Conditions: SK-BR-3 viability, CellTiter-Glo luminescence, at 10 µM, stronger effect = lower value. On the technique in general: Cellular ATP, detected with luciferase, serves as a proxy for viable cell number.
The nature of assay [4]: HUVEC growth inhibition – cell-based, human, primary screen (AID 575;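 active = viability at or below 30% in both replicate assays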;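 note: 100% = median of untreated cell wells with 0.1% DMSO on each plate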). Conditions: HUVEC proliferation, CellTiter-Glo luminescence, 72 h; at 10 µM; stronger effect = lower value. The essentials:
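System: primary human umbilical vein endothelial cells; Quantity: 1250 endothelial cells in each well; Buffer or medium: supplemented EBM, 2% fetal bovine serum; Doses: one dose, 10 µM final, 0.1% DMSO; Incubation: 72 h compound incubation; Technique: ATP-based CellTiter-Glo luminescent read; Evaluation: percent of median DMSO-control luminescence; Controls: vehicle and MePR control wells.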

A short description of assay [5]: H69AR cell proliferation blockers – human, duplicate replicates, primary screen (AID 580;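 active = viability at or under a set limit in both replicates, limit being median viability minus 3 SD, cut at about 48% in these data, passing the limit was not always enough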;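 note: 100% = mean luminescence of untreated wells and 0% = no signal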). Conditions: H69AR lung tumor cells viability, ATP luminescence, 72 h; at 10 µM; stronger effect = lower value.
Assay [6] can be described thus: MRP1 drug-resistance reversers in H69AR cells – cell-based, doxorubicin co-treatment, pilot screen (AID 601;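 active = viability loss from added drug above about 55%, and viability with drug at most 40%, in both replicates, limit read from the data, passing the limit was not always enough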). Conditions: CellTiter-Glo, 72 h, at 10 µM; for differential viability (reversal): stronger effect = higher value.
Assay [7] in a line: yeast transport mutant growth inhibition pilot in 384-well plates, post-Golgi transport modulator project (AID 636; in the data active = inhibition above about 31%). Conditions: absorbance 615 nm, about 18 h, stronger effect = higher value.
The nature of assay [8]: growth suppression of yeast trafficking mutant, preliminary HTS, modulators of trafficking downstream of Golgi apparatus project, 1536-format plate, OD 615 nm (AID 637; in the data active = inhibition above about 30%). Conditions: yeast transport mutant growth, absorbance 615 nm, 18 h; stronger effect = higher value.
The mark [9] stands for this setting: H69AR cells + 2 uM doxorubicin, measured here: viability with 2 uM doxorubicin, stronger effect = lower value.
The mark [10] stands for this setting: H69AR cells, compound alone cytotoxicity.

The source made the active and inactive calls.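 Rule for the calls, unless noted: active = viability at or below 10% of carrier control in both of two separate runs; inconclusive = viability at or below 10% in only one of the two runs; inactive = the rest.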

Take `Cc1cc(C)nc(SCc2nnc(SCc3ccccc3Cl)o2)n1`: the viability in assay [1] is 80%; in assay [3] it was 80% (inactive); in assay [4], 93.8% (inactive); in assay [5], 79.5% (inactive); in assay [6] (setting [9]), 81.5%; in assay [6] (setting [10]), 79.5%. The Her2 level in assay [2] was 78.5% (inactive). In addition, the differential viability (reversal) in assay [6] (H69AR cells + 2 uM doxorubicin) is -1.99% (inactive). The results for the inhibition in assay [7] and in assay [8] were -3.29% (inactive) and 1.82% (inactive), respectively.
In the case of `Cc1cc(C)nc(N2CCC(C(=O)NCc3cccc(C(F)(F)F)c3)CC2)n1`, the viability in assay [1] was 104%; in assay [3] it was 104% (inactive); in assay [4], 76.6% (inactive); in assay [5], 91.1% (inactive); in assay [6] (setting [9]), 86.2%; in assay [6] (setting [10]), 91.1%. In addition, the Her2 level in assay [2] was 100% (inactive). Further, the differential viability (reversal) in assay [6] (H69AR cells + 2 uM doxorubicin) is 4.94% (inactive). In addition, the inhibition in assay [7] was -6.08% (inactive); in assay [8], -2.33% (inactive).
Consider `Cc1nc(CNS(=O)(=O)c2cc(C)c(C)cc2C)cs1`, for which the viability was 99% in assay [1]; 99% (inactive) in assay [3]; 121% (inactive) in assay [4]; 94.3% (inactive) in assay [5]; 89.9% in assay [6] (setting [9]); 94.3% in assay [6] (setting [10]). Further, the Her2 level in assay [2] is 89% (inactive). For the same molecule, the differential viability (reversal) in assay [6] (H69AR cells + 2 uM doxorubicin) is 4.38% (inactive). Moreover, the inhibition is -7.57% (inactive) in assay [7] and 1.67% (inactive) in assay [8].
As to `O=C(O)CCc1ccc(-c2ccc(Br)cc2)n1CC(=O)O`, the viability in assay [1] is 102%; in assay [3], 102% (inactive); in assay [4], 91.9% (inactive); in assay [5] it was 101% (inactive); in assay [6] (setting [9]) it was 98%; in assay [6] (setting [10]), 101%. In addition, the Her2 level in assay [2] is 102% (inactive). The differential viability (reversal) in assay [6] (H69AR cells + 2 uM doxorubicin) was 2.92% (inactive). Also, the inhibition is -0.51% (inactive) in assay [7] and -3.67% (inactive) in assay [8].
`Cc1nc2ccccn2c1C(=O)NCCCN1CCOCC1`: the viability in assay [1] was 91.5%; in assay [3] it was 91.5% (inactive); in assay [4], 109% (inactive); in assay [5], 102% (inactive); in assay [6] (setting [9]), 96.4%; in assay [6] (setting [10]), 102%. For the same molecule, in assay [2], the Her2 level is 94.5% (inactive). In addition, the differential viability (reversal) in assay [6] (H69AR cells + 2 uM doxorubicin) was 5.8% (inactive). Besides, the results for the inhibition in assay [7] and in assay [8] were -0.27% (inactive) and 4.59% (inactive), respectively.
As to `O=C(COc1ccccc1F)NC1CC1`, the viability in assay [1] was 94.5%; in assay [3] it was 94.5% (inactive); in assay [4], 88.7% (inactive); in assay [5], 107% (inactive); in assay [6] (setting [9]), 95%; in assay [6] (setting [10]), 107%. Also, the Her2 level in assay [2] is 88.5% (inactive). Further, the differential viability (reversal) in assay [6] (H69AR cells + 2 uM doxorubicin) is 11.7% (inactive). The inhibition in assay [7] was -6.58% (inactive); in assay [8], -2.5% (inactive).
Take `CCOc1ccc(-c2nnc(N)s2)cc1`: the viability is 95% in assay [1]; 95% (inactive) in assay [3]; 96.3% (inactive) in assay [4]; 118% (inactive) in assay [5]; 92.3% in assay [6] (setting [9]); 118% in assay [6] (setting [10]). For the same molecule, the Her2 level in assay [2] is 90.5% (inactive). In addition, the differential viability (reversal) in assay [6] (H69AR cells + 2 uM doxorubicin) was 25.6% (inactive). Further, the inhibition was 0.67% (inactive) in assay [7] and -1.29% (inactive) in assay [8].
For the molecule `O=C1COc2ccc(C(=O)NCc3ccco3)cc2N1`, the viability was 95.5% in assay [1]; 95.5% (inactive) in assay [3]; 105% (inactive) in assay [4]; 104% (inactive) in assay [5]; 96.1% in assay [6] (setting [9]); 104% in assay [6] (setting [10]). Besides, in assay [2], the Her2 level is 86% (inactive). In assay [6] (H69AR cells + 2 uM doxorubicin), the differential viability (reversal) was 7.71% (inactive). Further, the values for the inhibition in assay [7] and in assay [8] were -2.11% (inactive) and -7.26% (inactive), respectively.
Regarding `COc1ccc(C2=NOC(C(=O)NCCCN3CCOCC3)C2)cc1` (stereo not given), the viability in assay [1] was 109%; in assay [3] it was 109% (inactive); in assay [4], 116% (inactive); in assay [5], 87.3% (inactive); in assay [6] (setting [9]), 86.2%; in assay [6] (setting [10]), 87.3%. The Her2 level in assay [2] is 100% (inactive). Further, in assay [6] (H69AR cells + 2 uM doxorubicin), the differential viability (reversal) was 1.06% (inactive). Also, the inhibition in assay [7] was -6.71% (inactive); in assay [8], 9.34% (inactive).
Take `COc1cc(C2CC(=O)NC3=C2C(=O)CC(C)(C)C3)ccc1O` (stereo not given): the viability in assay [1] was 89.5%; in assay [3] it was 89.5% (inactive); in assay [4] it was 82.7% (inactive); in assay [5], 109% (inactive); in assay [6] (setting [9]), 89.5%; in assay [6] (setting [10]), 109%. For the same molecule, the Her2 level in assay [2] was 93.5% (inactive). Also, in assay [6] (H69AR cells + 2 uM doxorubicin), the differential viability (reversal) is 19.9% (inactive). Further, the inhibition in assay [7] is -3.82% (inactive); in assay [8], -4.17% (inactive).
As to `COC(=O)c1ccccc1NC(=O)CSc1nc2c(c(=O)n(C)c(=O)n2C)n1C`, the viability was 86% in assay [1]; 86% (inactive) in assay [3]; 101% (inactive) in assay [4]; 97% (inactive) in assay [5]; 93.5% in assay [6] (setting [9]); 97% in assay [6] (setting [10]). In addition, the Her2 level in assay [2] is 124% (inactive). Besides, the differential viability (reversal) in assay [6] (H69AR cells + 2 uM doxorubicin) is 3.48% (inactive). In addition, the inhibition was 5.26% (inactive) in assay [7] and 26.5% (inactive) in assay [8].
Regarding `O=C(CSc1nc2ccccc2s1)N1CCOCC1`, the viability in assay [1] is 119%; in assay [3], 119% (inactive); in assay [4] it was 83.6% (inactive); in assay [5], 90.4% (inactive); in assay [6] (setting [9]), 97.1%; in assay [6] (setting [10]), 90.4%. Besides, in assay [2], the Her2 level is 106% (inactive). In addition, the differential viability (reversal) in assay [6] (H69AR cells + 2 uM doxorubicin) is -6.72% (inactive). Also, the inhibition in assay [7] was -2.27% (inactive); in assay [8], -9.03% (inactive).
Regarding `CCC1=C(C(=O)OC)C(c2cc(OC)ccc2OC)C(C#N)=C(N)O1` (stereo not given), the viability in assay [1] was 99.5%; in assay [3], 99.5% (inactive); in assay [4], 71.9% (inactive); in assay [5] it was 87.2% (inactive); in assay [6] (setting [9]) it was 87.2%; in assay [6] (setting [10]), 87.2%. The Her2 level in assay [2] was 87.5% (inactive). Further, the differential viability (reversal) in assay [6] (H69AR cells + 2 uM doxorubicin) is -0.035% (inactive). Besides, the results for the inhibition in assay [7] and in assay [8] were -6.67% (inactive) and -0.98% (inactive), respectively.
Consider `CC1CN(Cc2nc3c(c(=O)[nH]c(=O)n3C)n2CC(N)=O)CC(C)O1` (stereo not given), for which the viability in assay [1] is 99.5%; in assay [3], 99.5% (inactive); in assay [4], 88.6% (inactive); in assay [5] it was 102% (inactive); in assay [6] (setting [9]), 92.4%; in assay [6] (setting [10]), 102%. In addition, in assay [2], the Her2 level is 97.5% (inactive). The differential viability (reversal) in assay [6] (H69AR cells + 2 uM doxorubicin) was 9.96% (inactive). Moreover, the inhibition is 0.51% (inactive) in assay [7] and 0.67% (inactive) in assay [8].

For orientation: viability means a read-out of living cells in per cent, often relative to untreated cells. As a reminder, the inhibition is the relative decrease from the control value, in per cent.

The record behind these values is PubChem BioAssay.
